The RNAGym collection of RNA variant scans (doi:10.1126/science.aae0568)
Fewer inactive variants are shown than the library holds.

B1: tRNA (parent)
chain: GUUCCGUUGGCGUAAUGGUAACGCGUCUCCCUCCUAAGGAGAAGACUGCGGGUUCGAGUCCCGUACGGAACG

Variants of: B1
Experiment: yeast fitness relative to wild type (ratio to wild type); higher = fitter; tRNA-Arg(CCU), competitive growth, 37 C, YPD
How it was run: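 Gene amplicons from the start population and from each of six end populations were read by 100-nucleotide paired-end sequencing. Those end populations came from pooled Saccharomyces cerevisiae strains carrying tRNA-Arg(CCU) gene variants at the native locus, competed in YPD at 37°C for 24 hours. Fitness relative to wild type was worked out from changes in genotype frequencies. Genotypes needed ≥ 100 starting reads, and estimates < 0.5 were set to 0.5.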

Variant | yeast fitness
GUUCCGUUGGCGUAAUGGUAACGCGUCUGCCUCCUAAGGAGAAGACGGGGGGUGCGAGUCCCGUACGGAACG [C29G U47G C49G U54G] | ≤ 0.5
GUUCCGUUGGCGUAAUGGUAACGCGUCUGCCUCCUAAGGAGAAGACGGCGGGUUCGAGUCCCAUACGGAUCG [C29G U47G G63A A70U] | ≤ 0.5
GUUCCGUUGGCGUAAUGGUAACGCGUCUGCCUCCUAAGGAGAAGACUGCGGGAUCGAGUCCCGUACGGAACG [C29G U53A] | 0.523
GUUCCGUUGGCGUAAUGGUAACGCGUCUGCCUCCUAAGGAGAAGACUGCGGGCUCGAGUCGCGUACAGCACG [C29G U53C C61G G67A A69C] | ≤ 0.5
GUUCCGUUGGCGUAAUGGUAACGCGUCUGCCUCCUAAGGAGAAGACUGCGGGUACGAGUCCCGUACGGAACG [C29G U54A] | ≤ 0.5
GUUCCGUUGGCGUAAUGGUAACGCGUCUGCCUCCUAAGGAGAAGACUGCGGGUGCGAGUCCCGUACGGAACG [C29G U54G] | 0.563
GUUCCGUUGGCGUAAUGGUAACGCGUCUGCCUCCUAAGGAGAAGACUGCGGGUUCGAGCCCCGUACGGAACG [C29G U59C] | 0.606
GUUCCGUUGGCGUAAUGGUAACGCGUCUUCCUCCUCAGGAGAAGACUGCGGGUUCGAGUCCCGUACGGAACG [C29U A36C] | 0.531
GUUCCGUUGGCGUAAUGGUAACGCGUCUUCCUCCUCAGGAGACGACUGCGGGUUCGAGUACCGUACGGAACG [C29U A36C A43C C60A] | ≤ 0.5
GUUCCGUUGGCGUAAUGGUAACGCGUCUUCCUCCUCAGGAGAAGUCUGCGGGUCCGAGUCCCGUACGGAACG [C29U A36C A45U U54C] | ≤ 0.5
GUUCCGUUGGCGUAAUGGUAACGCGUCUUCCUCCUCAGGAGAAGACUGCGGGUUCGUGUCCCGUACGGAACG [C29U A36C A57U] | ≤ 0.5
GUUCCGUUGGCGUAAUGGUAACGCGUCUUCCUCCUCAGGAGAAGAUUGCGGGAUCGAGUCCCGUACGGAACG [C29U A36C C46U U53A] | ≤ 0.5
GUUCCGUUGGCGUAAUGGUAACGCGUCUUCCUCCUCAGGAGAAGACUACCGGUUCGAGUCCCGUACGGAACG [C29U A36C G48A G50C] | ≤ 0.5
GUUCCGUUGGCGUAAUGGUAACGCGUCUUCCUCCUGAGGAGAAGACUGCGGGUUCGAGUCCCGUACGGAACG [C29U A36G] | 0.842
GUUCCGUUGGCGUAAUGGUAACGCGUCUUCCUCCUGAGGUGAAGACUGCGGGUUCCAGUCCCGUACGGCACG [C29U A36G A40U G56C A69C] | ≤ 0.5
GUUCCGUUGGCGUAAUGGUAACGCGUCUUCCUCCUUAGGAGAAGACUGCGGGUUCGAGUCCCGUACGGAACG [C29U A36U] | 0.567
GUUCCGUUGGCGUAAUGGUAACGCGUCUUCCUCCUUAGGAGAAGACUGCGGGUUCGAGUCCCGUAGGGAACG [C29U A36U C66G] | ≤ 0.5
GUUCCGUUGGCGUAAUGGUAACGCGUCUUCCUCCUUAGGAGAAGACUGCGGGUUCGAGUCCCGUAUAGAACG [C29U A36U C66U G67A] | 0.527
GUUCCGUUGGCGUAAUGGUAACGCGUCUUCCUCCUACGGGGUAGACUGCGGGUUCGAGUCCCGUACGGAACG [C29U A37C A40G A42U] | ≤ 0.5

Variant | yeast fitness
GUUCCGUUGGCGUAAUGGUAACGCGUCUUCCUCCUACGGAGAAGACUGCGGGUUCGAGUCCCGUCCGGAACG [C29U A37C A65C] | ≤ 0.5
GUUCCGUUGGCGUAAUGGUAACGCGUCUUCCUCCUACGGAGAAGACUGUGGGUUGGAGUCCCGUACGCAACG [C29U A37C C49U C55G G68C] | ≤ 0.5
GUUCCGUUGGCGUAAUGGUAACGCGUCUUCCUCCUACGGAGAAGACUGCGGGUUAGAAUCCCGUACGGAACG [C29U A37C C55A G58A] | ≤ 0.5
GUUCCGUUGGCGUAAUGGUAACGCGUCUUCCUCCUAGGGAGAAGACUGCGGGUUCGAGUCCCGUACGGAACG [C29U A37G] | 0.729
GUUCCGUUGGCGUAAUGGUAACGCGUCUUCCUCCUAGGGAGAAGACUGCGGGUUCGAGUCCCGUUCGGAACG [C29U A37G A65U] | ≤ 0.5
GUUCCGUUGGCGUAAUGGUAACGCGUCUUCCUCCUAGGGAGAAGACUGUGGGUUCGAGUCCCGUACGGAACG [C29U A37G C49U] | 0.613
GUUCCGUUGGCGUAAUGGUAACGCGUCUUCCUCCUAGGCAGAAGACUGUGGGUUCGAGUCCCGUACGGAACG [C29U A37G G39C C49U] | ≤ 0.5
GUUCCGUUGGCGUAAUGGUAACGCGUCUUCCUCCUAGGGAGAAGACUACGGGUUCGAGUCCCGUACGCUACG [C29U A37G G48A G68C A69U] | 0.662
GUUCCGUUGGCGUAAUGGUAACGCGUCUUCCUCCUAUGGAGAAGACUGCGGGUUCGAGUCCCGUACGGAACG [C29U A37U] | 0.734
GUUCCGUUGGCGUAAUGGUAACGCGUCUUCCUCCUAUGGAGAAGAUUGCGGGUUCGAGUCCCGUACGGAACG [C29U A37U C46U] | 0.602
GUUCCGUUGGCGUAAUGGUAACGCGUCUUCCUCCUAUGGAGAAGACUGCGGGUUCGAGUCCCGUACAGAACG [C29U A37U G67A] | 0.643
GUUCCGUUGGCGUAAUGGUAACGCGUCUUCCUCCUAAGGCGAAGACUGCGGGUUCGAGUCCCGUACGGAACG [C29U A40C] | 0.815
GUUCCGUUGGCGUAAUGGUAACGCGUCUUCCUCCUAAGGCGAAGACUGCGGGUUCGAGUCCCGUAUGGAACG [C29U A40C C66U] | 0.642
GUUCCGUUGGCGUAAUGGUAACGCGUCUUCCUCCUAAGGCGAAGACUGCGGGUUCCAGUCGGGUACGCAACG [C29U A40C G56C C61G C62G G68C] | ≤ 0.5
GUUCCGUUGGCGUAAUGGUAACGCGUCUUCCUCCUAAGGGGAAGACAGCGGGUUCGAGUCCCGUACGGAACG [C29U A40G U47A] | 0.582
GUUCCGUUGGCGUAAUGGUAACGCGUCUUCCUCCUAAGGGGAAGACAGCGGGUUCGAGUCUAGUACGGAGCG [C29U A40G U47A C61U C62A A70G] | ≤ 0.5
GUUCCGUUGGCGUAAUGGUAACGCGUCUUCCUCCUAAGGUGAAGACUGCGGGUUCGAGUCCCGUACGGAACG [C29U A40U] | 0.836
GUUCCGUUGGCGUAAUGGUAACGCGUCUUCCUCCUAAGGUGAAGACUGCGGGUUCGGGUCCCGCACGGAACG [C29U A40U A57G U64C] | ≤ 0.5
GUUCCGUUGGCGUAAUGGUAACGCGUCUUCCUCCUAAGGUGAAGACUGCGGGUUCGAGUCCCGUUCGGAACG [C29U A40U A65U] | 0.584
